Results: ChEMBL document CHEMBL1122273, “5-sulfamoylorthanilic acids, a sulfonamide series with salidiuretic activity” (J Med Chem, 1983)
“And” between values parts separate entries of the source, which are not always exact repeats. Identical values can stand only once.

Legend:
Canis familiaris [1] = test: Diuretic activity in the dog (2 animals/dose) at (dose 1.56 mg/Kg), when administered perorally; type: functional, Canis lupus familiaris, Urine
How it was run: (§1)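 Trained male beagles, fasted 24 h with tap water ad libitum. Bladder emptied by catheter, then 20 mL/kg tap water by stomach tube, with 4 mL/kg water at each hourly catheterization up to 8 h. The first 2 h of urine served as control. Oral dosing came after the second catheterization, and 1–6 h urine was pooled. Na⁺ and K⁺ were measured by flame photometry, Cl⁻ argentometrically, in mequiv/kg.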

Canis familiaris [2] = test: Diuretic activity in the dog (2 animals/dose) at (dose 12.5 mg/Kg), when administered perorally; type: functional, Canis lupus familiaris, Urine; how it was run: as §1
Canis familiaris [3] = test: Saluretic activity in the dog measured as concentration of K+ in urinary excretion (2 animals/dose) at (dose mg/Kg, po); type: functional, Canis lupus familiaris, Urine
How it was run: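 Male beagles trained to rest on a table and to accept stomach tube and catheter. Food withdrawn 24 h before, tap water ad libitum. Bladder emptied by catheter, then 20 mL/kg tap water by stomach tube. Catheterized hourly up to 8 h with 4 mL/kg water orally each time; first 2 h urine served as control. Oral dosing after second catheterization. Pooled 1–6 h urine; Na⁺/K⁺ by flame photometry, Cl⁻ argentometrically.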

Canis familiaris [4] = test: It is the ratio, measured as saluretic activity in the dog as concentration of Cl- in urinary excretion (dose mg/Kg, po) to that of (Na++K+); type: functional, Canis lupus familiaris, Urine; how it was run: as §1
Canis familiaris [5] = test: It is the ratio, measured as saluretic activity in the dog as concentration of Na+ in urinary excretion (dose mg/Kg, po) to that of K; type: functional, Canis lupus familiaris, Urine; how it was run: as §1
Rattus norvegicus [6] = species: Rattus norvegicus; test: Diuretic activity in the rats, determined by a modified Lipschitz test; type: functional, Urine
How it was run: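 Modified Lipschitz test: rats deprived of water 24 h, grouped in threes of similar weight in diuresis funnels. Oral dose of 50 mg/kg, suspended in 2% starch solution, by stomach tube.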

Rattus norvegicus [7] = species: Rattus norvegicus; test: Saluretic activity in the rat measured as concentration of chloride in urine; type: functional
How it was run: (§2)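 Rats deprived of food 24 h, water ad libitum, dosed 50 mg/kg by stomach tube as suspension in 2% starch, no extra water load. Groups of three in diuresis funnels; urine over first 5 h collected. Na⁺ and K⁺ by flame photometry, Cl⁻ argentometrically; expressed as mequiv/kg.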

Rattus norvegicus [8] = species: Rattus norvegicus; test: Saluretic activity in the rat measured as concentration of K+ in urine; type: functional; how it was run: as §2
Rattus norvegicus [9] = species: Rattus norvegicus; test: Saluretic activity in the rat measured as concentration of Na+ in urine; type: functional; how it was run: as §2
Canis familiaris [10] = test: Diuretic activity in the dog (2 animals/dose) at (dose 6.25 mg/Kg), when administered perorally; type: functional, Canis lupus familiaris, Urine; how it was run: as §1
Canis familiaris [11] = test: Sailuric activity in the dog measured as concentration of K+ in urinary excretion (2 animals/dose) at (dose 0.78 mg/Kg, po); type: functional, Canis lupus familiaris, Urine
How it was run: (§3)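 Male beagles trained to the procedures, food withdrawn 24 h before, tap water ad libitum. Bladder emptied by catheter, then 20 mL/kg tap water by stomach tube, plus 4 mL/kg orally at each hourly catheterization up to 8 h. The first 2 h of urine served as control. Compound given orally after the second catheterization. Urine from 1–6 h post-dose pooled; Na⁺ and K⁺ by flame photometry, Cl⁻ argentometrically, in mequiv/kg.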

Canis familiaris [12] = test: Sailuric activity in the dog measured as concentration of Cl - in urinary excretion (2 animals/dose) at (dose 0.78 mg/Kg, po); type: functional, Canis lupus familiaris, Urine; how it was run: as §1
Canis familiaris [13] = test: Sailuric activity in the dog measured as concentration of Cl - in urinary excretion (2 animals/dose) at (dose 6.25 mg/Kg, po); type: functional, Canis lupus familiaris, Urine; how it was run: as §3
Canis familiaris [14] = test: Sailuric activity in the dog measured as concentration of K+ in urinary excretion (2 animals/dose) at (dose 6.25 mg/Kg, po); type: functional, Canis lupus familiaris, Urine; how it was run: as §3
Canis familiaris [15] = test: Sailuric activity in the dog measured as concentration of Na+ in urinary excretion (2 animals/dose) at (dose 0.78 mg/Kg, po); type: functional, Canis lupus familiaris, Urine; how it was run: as §3
Canis familiaris [16] = test: Sailuric activity in the dog measured as concentration of Na+ in urinary excretion (2 animals/dose) at (dose 6.25 mg/Kg, po); type: functional, Canis lupus familiaris, Urine; how it was run: as §3
Rattus norvegicus [17] = species: Rattus norvegicus; test: Effect on Urine flow in rats was evaluated
Rattus norvegicus [18] = species: Rattus norvegicus; test: Effect on (GFR) glomerular filtration rate in rats was evaluated

SMILES | Diuretic activity (Canis familiaris [1]) | Diuretic activity (Canis familiaris [2]) | Saluretic activity (Canis familiaris [3]) | Saluretic activity (Canis familiaris [4]) | Saluretic activity (Canis familiaris [5]) | Diuretic activity (Rattus norvegicus [6]) | Saluretic activity (Rattus norvegicus [7]) | Saluretic activity (Rattus norvegicus [8]) | Saluretic activity (Rattus norvegicus [9]) | Diuretic activity (Canis familiaris [10]) | Saldiuretic activity (Canis familiaris [11]) | Saluretic activity (Canis familiaris [12]) | Saluretic activity (Canis familiaris [13]) | Saluretic activity (Canis familiaris [14]) | Saluretic activity (Canis familiaris [15]) | Saluretic activity (Canis familiaris [16]) | Volume (Rattus norvegicus [17]) | GFR (Rattus norvegicus [18])
NS(=O)(=O)c1cc(S(=O)(=O)[O-])c(NCc2ccco2)cc1Nc1ccccc1.[Na+] | 32.3 ml kg-1 6hr-1 | 49.4 ml kg-1 6hr-1 | 0.18 m equiv 6hr-1 kg-1 and 0.45 m equiv 6hr-1 kg-1 | 1 and 1.1 | 2.1 and 5 | 0.6 mL/kg | 1.1 m equiv 5hr-1 kg-1 | 0.7 m equiv 5hr-1 kg-1 | 0.6 m equiv 5hr-1 kg-1 | – | – | – | – | – | – | – | – | –
NS(=O)(=O)c1cc(C(=O)O)c(NCc2ccco2)cc1Cl [FUROSEMIDE] | – | – | – | – | – | 4.9 mL/kg | 7.2 m equiv 5hr-1 kg-1 | 2.6 m equiv 5hr-1 kg-1 | 4.8 m equiv 5hr-1 kg-1 | 69 ml kg-1 6hr-1 | 0.5 m equiv 6hr-1 kg-1 | 1.85 m equiv 6hr-1 kg-1 | 6.27 m equiv 6hr-1 kg-1 | 1.26 m equiv 6hr-1 kg-1 | 1.37 m equiv 6hr-1 kg-1 | 5.54 m equiv 6hr-1 kg-1 | 0.0599 L/h/kg | 0.529 L/h/kg
